CAL PDZ FP-1: CAL PDZ (human) peptide binding inhibition | purified CAL PDZ, TMR-peptide fluorescence polarization, 1 h | inhibition, % at 24.9 µM | 0.92% of 300,000 active | Q9HD26;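 active means mean inhibition of at least 30% with at least half of replicates also reaching 30%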
DYRK1A inh: inhibitors of rat Dyrk1A kinase; ADP-Glo luminescence, NFATc1 peptide; inhibition, % at 12.5 µM; 0.43% of 310,000 active; in the data active means inhibition above about 50%
CAL PDZ FP-2: blocks peptide binding to human CAL PDZ domain | AID 504414 | 0.02% of 330,000 active | Q9HD26 | purified CAL PDZ, TMR-peptide fluorescence polarization, 1 h | inhibition, % at 20 µM;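 active means highest replicate inhibition of at least 40%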
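System: purified tagged CAL PDZ domain construct (CerCALP). Schedule: 1 h incubation at room temperature before polarization reading. Medium: 25 mM sodium phosphate pH 7.4, 150 mM NaCl, TCEP, IgG, Thesit. Read-out: percent inhibition from loss of millipolarization. Measured by: FP readout, S and P plane fluorescence. Probe or stimulus: fluorescent TMR peptide probe.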
ARNT TACC3 PPI: disrupts binding between human ARNT and TACC3; Q9Y6A5; AlphaScreen His-ARNT PAS-B/GST-TACC3 binding, luminescence; TACC3 fragment carries E629A point mutation; inhibition, % at 9.99 µM; 0.66% of 390,000 active;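 active means mean inhibition of replicates at least 50% and at least half of replicates each reaching 50%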
Numbers stand for hits; - = inactive; . = not tested or not shown; + = active, no number; ! = repeats disagree. Most compounds without a hit are left out; they make up all but 1.4% or so of the library.

SMILES | CAL PDZ FP-1 | DYRK1A inh | CAL PDZ FP-2 | ARNT TACC3 PPI
COc1ccccc1-c1ccc2n(c1=O)C[C@@H]1[C@@H](CO)[C@H](C(=O)N(C)C)[C@H]2N1C(=O)c1cccnc1 | . | . | . | -
Cc1ccc(S(=O)(=O)N(C)C[C@H]2Oc3c(NC(=O)NC4CCCCC4)cccc3C(=O)N([C@@H](C)CO)C[C@H]2C)cc1 | . | . | . | -
C/C=C/c1ccc([C@@H]2[C@@H](C#N)N(C(=O)Cc3ccccn3)[C@@H]2CO)cc1 | . | . | . | 46
Cc1noc(NS(=O)(=O)c2ccc(NC(=O)CSc3nnc4c(n3)[nH]c3ccccc34)cc2)c1C | - | . | - | 71
O=C(N/N=C(\Cc1ncc[nH]1)c1ccccc1)c1ccncc1 | - | . | - | 64.0
CCCCCCOC(=O)c1ccc(OC(=O)c2cccnc2)cc1 | - | - | - | -
CCc1ccc2nc3n[nH]c(N)c3cc2c1 | - | - | - | -
Cc1ccc(N(CC(=O)NCCSCc2ccco2)S(C)(=O)=O)cc1 | - | . | - | -
CCN1CCN(c2ccc(S(=O)(=O)N3CCOCC3)cc2NC(=O)C2CCC(C(C)(C)C)CC2)CC1 (configuration not stated) | 73 | - | - | .
Nc1ncnc2c1nc(N1CCCCC1)n2[C@@H]1O[C@H](CO)[C@@H](O)[C@H]1O | - | - | - | -
CSCC(O)Cn1ncc2ccccc2c1=O (configuration not stated) | 31 | - | - | -
COCCNC(=O)C[C@@H]1CC[C@H](NC(=O)NC2CCCC2)[C@H](CO)O1 | . | . | . | -
C#Cc1ccc([C@H]2C=C(C(=O)N3CCOCC3)O[C@@H](OCCCCO)C2)cc1 | . | . | . | -
O=C(CC(c1ccccc1)C1CCCCC1=O)c1ccccc1 (configuration not stated) | 32 | - | - | -
c1ccc(Oc2ncnc3sccc23)cc1 | 64.3 | . | - | -
O=C(/C=C/c1ccc(Br)cc1)NC(=S)NNC(=O)c1ccco1 | - | - | - | -
COC(=O)Cc1ccc(NC(=S)Nc2cccc(C)n2)cc1 | 53 | - | - | -
C[C@@H]1CN([C@@H](C)CO)C(=O)Cc2cc(NS(=O)(=O)c3ccc(F)cc3)ccc2O[C@H]1CN(C)S(=O)(=O)c1cccs1 | . | . | . | -
O=C(Nc1ccc(Cl)cc1)N1C[C@@H]2[C@H](c3ccccc31)[C@H](CO)N2C(=O)c1ccccn1 | . | . | . | -
O=C(NCC[C@@H]1CC[C@@H](NS(=O)(=O)c2cccc(F)c2)[C@H](CO)O1)C1CCOCC1 | . | . | . | -
O=C(Nc1nc(-c2ccccn2)cs1)c1cccc(-n2cnnn2)c1 | - | - | - | 70
CN(C)CCOC(=O)c1sc2ccccc2c1Cl | 84 | - | - | -
Cc1nc2ccccc2n1CC(=O)N/N=C\c1ccccn1 | - | - | - | 40.1
Cc1ccc(S(=O)(=O)NCCNS(=O)(=O)c2ccc(C)cc2)cc1 | 56.1 | - | . | -
COc1ccc(C(=O)Nc2ccncc2)c(OC)c1 | - | - | - | -
SMILES | CAL PDZ FP-1 | DYRK1A inh | CAL PDZ FP-2 | ARNT TACC3 PPI
Cc1ccc(C(=O)N/C(=C\c2ccc(-c3ccccc3[N+](=O)[O-])o2)C(=O)NCCCN(C)C)cc1 | - | - | - | .
O=C(COC(=O)c1ccc(Cl)nc1)Nc1ccc(N2CCCCC2)cc1 | 41 | - | . | -
CC(C)(C)[C@H]1COC(=O)CCCC/C=C\C[C@H](CC(=O)N(CCO)Cc2ccccc2)C(=O)N1 | 105.9 | - | - | -
C[C@H](CO)N1C[C@H](C)[C@@H](CN(C)Cc2ccc(C(F)(F)F)cc2)Oc2c(NS(C)(=O)=O)cccc2C1=O | . | . | . | -
COc1ccc(-c2nn(-c3ccccc3)cc2C(=O)N(C)CC(=O)Nc2cccc(F)c2)cc1 | - | . | - | -
COc1cc(CNCc2ccccn2)ccc1OCC(=O)NC(C)(C)C | - | - | - | 82
NC1=NC(=O)C(=Cc2ccccc2)S1 | - | - | - | -
Nc1c(S(=O)(=O)c2cccs2)c2nc3ccccc3nc2n1/N=C/c1cccc(O)c1 | 49.4 | - | - | -
Cc1ccc(NCc2ccccc2O)cc1 | . | - | - | -
Cn1cc([N+](=O)[O-])c(C(=O)NCc2ccccc2)n1 | 30 | - | - | -
COC(=O)c1ccccc1NC1=C/C(=N\S(=O)(=O)c2ccc(C(=O)O)cc2)c2ccccc2C1=O | - | - | - | 72
CCN=C1S/C(=C\c2cn(C(C)=O)nc2-c2ccccc2)C(=O)N1CC | - | - | - | -
O=C(C[C@H]1CC[C@@H]2[C@H](COC[C@@H](O)CN2C(=O)Cc2ccccc2)O1)NC1CCCC1 | . | . | . | -
Cc1cccc(C)c1NC(=O)NCCCN1CCN(c2ccccc2)CC1 | 51 | - | - | -
CO[C@H]1CN(C)C(=O)c2cc(NC(=O)Nc3cccc(F)c3)ccc2OC[C@H](C)N(C)C[C@H]1C | . | . | . | -
CCn1cc(C(=O)N[C@H](C(=O)O)C(C)C)c(=O)c2cc3c(cc21)OCO3 | 46.3 | - | . | -
COc1cc(SC)ccc1C(=O)Nc1ccncc1 | 31 | - | - | -
C[C@@H]1CN([C@@H](C)CO)C(=O)c2cc(NC(=O)Nc3ccc4c(c3)OCO4)ccc2O[C@H]1CN(C)C(=O)NC1CCCCC1 | . | . | . | -
Oc1[nH]c2ccccc2c1N=Nc1ccccn1 | - | - | - | -
O=C(Nc1ccccc1Cl)N1CCN(c2ccc3nnc(-c4ccccc4)n3n2)CC1 | 57.0 | - | - | -
Cc1c(C)c2c(OCC(=O)N3CCC[C@H]3C(=O)O)cc3c(c2oc1=O)CCC(C)(C)O3 | - | - | - | 128.4
Cc1nccn1-c1ccc(C=O)cc1 | 121 | - | - | -
Cc1cc(NC(=O)c2cc(-c3ccccc3)on2)no1 | - | - | - | -
CC(C)NC(=O)N[C@H]1C=C[C@H](CC(=O)NC2Cc3ccccc3C2)O[C@H]1CO | . | . | . | -
CC(=O)N(C)C[C@H]1Oc2ncc(C#Cc3ccccc3F)cc2C(=O)N([C@@H](C)CO)C[C@@H]1C | . | . | . | -
SMILES | CAL PDZ FP-1 | DYRK1A inh | CAL PDZ FP-2 | ARNT TACC3 PPI
CNC(=O)c1c(Cl)cnn1-c1ccc(C)cc1 | - | - | - | -
Cc1ccc(C(=O)CSc2nnc(-c3ccccc3N)n2C)cc1 | 36.8 | - | . | -
C=CCNC(=O)/C(=C\c1ccco1)NC(=O)c1ccco1 | 65 | - | - | -
O=C(NCCCN1CCOCC1)c1ccc2c(c1)N(Cc1ccccc1)CCS2 | 58 | - | - | -
COc1ccc(C(=O)N2CCC(C(=O)Nc3ccccc3OC)CC2)cc1 | - | - | - | -
CCNC(=S)NNC(=O)c1ccncc1 | 68.5 | - | - | -
Cc1ccccc1-c1ccc2c(c1)O[C@H](CN(C)C(=O)c1ccccn1)[C@H](C)CN([C@@H](C)CO)S2(=O)=O | . | . | . | -
Cc1cc(N=Cc2c(O)n(-c3ccc4c(c3)OCO4)c(=O)c3ccccc23)ccn1 | 35 | - | - | -
COc1ccc(NC(=O)CCNS(=O)(=O)c2ccc3c(c2)CC(C)N3C(=O)C2CC2)cc1 (configuration not stated) | 34 | - | - | -
C[C@H]1CN([C@@H](C)CO)C(=O)c2cccc(NS(=O)(=O)c3cn(C)cn3)c2O[C@@H]1CN(C)C(=O)Nc1cccc2ccccc12 | . | . | . | -

Screening data deposited in PubChem by Broad Institute.
